One may read the MIC as the lowest concentration found to suppress growth.

Assay [1] has as its system Escherichia coli. Briefly: Antibacterial activity against Escherichia coli K-12 W3110 infected in mouse assessed as increase of mouse survival at 30 ug, ip administered 15 mins and 12 hrs postinfection. It is filed as functional, organism-based. The following applies: K-12 substr. W3110. A digest of the protocol: (§1)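 Mice in groups of 3–7 were infected intraperitoneally with E. coli W3110 from an LB culture. They were treated ip at 15 min and 12 h postinfection with 10, 30, 100 or 300 μg per dose; 300 μg is noted as ~15 mg/kg. Controls were water or scrambled-sequence PPMO. Survival was followed to 48 h and analysed by the Kaplan-Meier method.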

Assay [2] concerns Escherichia coli. In words: Antibacterial activity against Escherichia coli K-12 W3110 infected in mouse assessed as reduction of bacterial level in blood at 100 to 300 ug, ip administered 15 mins and 12 hrs postinfection relative to control. It is filed as functional, K-12 substr. W3110. A digest of the protocol: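 E. coli K-12 W3110 was grown in LB broth for the inoculum and injected intraperitoneally into groups of 3–7 mice. Conjugates were given ip at 15 min and 12 h postinfection (10–300 μg per dose), with water or scrambled-sequence conjugate as controls. Blood drawn at 2, 6, 12, 24 and 48 h was diluted and plated on LB for CFU counts. Survival was followed by Kaplan-Meier, and log CFU was compared by ANOVA with Tukey-Kramer.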

Assay [3] has as its system Escherichia coli. In words: Antibacterial activity against Escherichia coli K-12 W3110 infected in mouse assessed as reduction of bacterial level in blood at 30 ug, ip administered 15 mins and 12 hrs postinfection measured after 2 hrs post dose relative to control. The format is functional. A digest of the protocol: (§2)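 Mice in groups of 3–7 were infected intraperitoneally with E. coli W3110 from an LB culture. They were dosed ip with 10–300 μg per dose at 15 min and 12 h postinfection. Controls were water or scrambled-sequence PPMO. Blood was taken at 2, 6, 12, 24 and 48 h, diluted and plated on LB for CFU/ml. Log CFU was compared by one-way ANOVA with Tukey-Kramer; mean ± SD.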

Assay [4] concerns Escherichia coli. Briefly: Antibacterial activity against Escherichia coli K-12 W3110 by microdilution method. The following applies: K-12 substr. W3110. It is filed as functional. On the technique in general: Broth dilution looks for growth in wells or tubes with falling amounts of substance.
Assay [5] concerns Escherichia coli. In words: Antibacterial activity against Escherichia coli K-12 W3110 infected in mouse assessed as reduction of bacterial level in blood at 100 ug, ip administered 15 mins and 12 hrs postinfection measured after 12 hrs post dose relative to control. The format is functional, K-12 substr. W3110. A digest of the protocol: as §2
The subject of assay [6] is Escherichia coli. In words: Antibacterial activity against Escherichia coli K-12 W3110 infected in mouse assessed as reduction of bacterial level in blood at 300 ug, ip administered 15 mins and 12 hrs postinfection measured after 12 hrs post dose relative to control. The format is functional, K-12 substr. W3110. A digest of the protocol: as §2
The subject of assay [7] is Escherichia coli. In words: Antibacterial activity against Escherichia coli K-12 W3110 infected in mouse assessed as increase of mouse survival at 10 ug, ip administered 15 mins and 12 hrs postinfection. It is filed as functional, organism-based. The method in brief:
as §1

In assay [8] the test system is Escherichia coli. In words: Antibacterial activity against Escherichia coli K-12 W3110 infected in mouse assessed as increase of mouse survival at 30 to 300 ug, ip administered 15 mins and 12 hrs postinfection. The following applies: K-12 substr. W3110. It is filed as functional, organism-based. A digest of the protocol: as §1
In assay [9] the test system is Escherichia coli. Briefly: Antibacterial activity against Escherichia coli K-12 W3110 infected in mouse assessed as increase of mouse survival at 100 ug, ip administered 15 mins and 12 hrs postinfection. The following applies: K-12 substr. W3110. The format is functional, organism-based. A digest of the protocol: as §1
The subject of assay [10] is Escherichia coli. Briefly: Antibacterial activity against Escherichia coli K-12 W3110 infected in mouse assessed as reduction of bacterial level in blood at 30 to 300 ug, ip administered 15 mins and 12 hrs postinfection measured after 2 hrs post dose relative to control. The format is functional, organism-based. The note with it: K-12 substr. W3110. The method in brief: as §2

Assay [11] concerns Escherichia coli. In words: Antibacterial activity against Escherichia coli K-12 W3110 infected in mouse assessed as reduction of bacterial level in blood at 100 to 300 ug, ip administered 15 mins and 12 hrs postinfection. It is filed as functional, K-12 substr. W3110. The method in brief:
as §2

The test system of assay [12] is Escherichia coli. In words: Antibacterial activity against Escherichia coli K-12 W3110 infected in mouse assessed as increase of mouse survival at 300 ug, ip administered 15 mins and 12 hrs postinfection. It is filed as functional, organism-based. The note with it: K-12 substr. W3110. A digest of the protocol:
as §1

≈ marks a conversion by molar mass, not a printed value. Calls of active or inactive are those of the source. The calls are words filed in the database; no cut-off is given here.

Consider `CC1(C)S[C@@H]2[C@H](NC(=O)[C@H](N)c3ccccc3)C(=O)N2[C@H]1C(=O)O` [AMPICILLIN], for which the outcome in the assay with Escherichia coli [1] and with Escherichia coli [3] (K-12 substr. W3110) was inactive. The log10cfu in the assay with Escherichia coli [2] is 3.

Molecule `Cc1cn([C@H]2CN(P(=O)(OC[C@@H]3CN(P(=O)(OC[C@@H]4CN(P(=O)(OC[C@@H]5CN(P(=O)(OC[C@@H]6CN(P(=O)(OC[C@@H]7CN(P(=O)(OC[C@@H]8CN(P(=O)(OC[C@@H]9CN(P(=O)(OC[C@@H]%10CNC[C@H](n%11cnc%12c(=O)[nH]c(N)nc%12%11)O%10)N(C)C)C[C@H](n%10cc(C)c(=O)[nH]c%10=O)O9)N(C)C)C[C@H](n9cnc%10c(=O)[nH]c(N)nc%109)O8)N(C)C)C[C@H](n8cnc9c(N)ncnc98)O7)N(C)C)C[C@H](n7cc(C)c(=O)[nH]c7=O)O6)N(C)C)C[C@H](n6cnc7c(N)ncnc76)O5)N(C)C)C[C@H](n5cnc6c(=O)[nH]c(N)nc65)O4)N(C)C)C[C@H](n4ccc(N)nc4=O)O3)N(C)C)C[C@@H](COP(=O)(N(C)C)N3C[C@@H](COP(=O)(N(C)C)N4C[C@@H](COP(=O)(N(C)C)N5CCN(C(=O)CCNC(=O)CCCCCNC(=O)[C@H](CCCNC(=N)N)NC(=O)CCCCNC(=O)[C@H](CCCNC(=N)N)NC(=O)[C@H](CCCNC(=N)N)NC(=O)CCCCNC(=O)[C@H](CCCNC(=N)N)NC(=O)[C@H](CCCNC(=N)N)NC(=O)CCCCNC(=O)[C@H](CCCNC(=N)N)NC(=O)[C@H](CCCNC(=N)N)NC(=O)CCCCNC(=O)[C@@H](N)CCCNC(=N)N)CC5)O[C@@H](n5ccc(N)nc5=O)C4)O[C@@H](n4cc(C)c(=O)[nH]c4=O)C3)O2)c(=O)[nH]c1=O` (some centres not stated) gave an MIC in the assay with Escherichia coli [4] of 1.25 µM (≈ 7.02 µg/mL). Further, the log10cfu with Escherichia coli [5] and with Escherichia coli [6] was 2.5 each time. In addition, the Activity is 98% in the assay on Escherichia coli [3] and “Antagonist” in the assay with Escherichia coli [7] (K-12 substr. W3110, filed as antagonist). Besides, the result with Escherichia coli [8] was Active.

With `Cc1cn([C@H]2CN(P(=O)(OC[C@@H]3CN(P(=O)(OC[C@@H]4CN(P(=O)(OC[C@@H]5CN(P(=O)(OC[C@@H]6CN(P(=O)(OC[C@@H]7CN(P(=O)(OC[C@@H]8CN(P(=O)(OC[C@@H]9CN(P(=O)(OC[C@@H]%10CNC[C@H](n%11cnc%12c(=O)[nH]c(N)nc%12%11)O%10)N(C)C)C[C@H](n%10cc(C)c(=O)[nH]c%10=O)O9)N(C)C)C[C@H](n9cnc%10c(=O)[nH]c(N)nc%109)O8)N(C)C)C[C@H](n8cnc9c(N)ncnc98)O7)N(C)C)C[C@H](n7cc(C)c(=O)[nH]c7=O)O6)N(C)C)C[C@H](n6cnc7c(N)ncnc76)O5)N(C)C)C[C@H](n5cnc6c(=O)[nH]c(N)nc65)O4)N(C)C)C[C@H](n4ccc(N)nc4=O)O3)N(C)C)C[C@@H](COP(=O)(N(C)C)N3C[C@@H](COP(=O)(N(C)C)N4C[C@@H](COP(=O)(N(C)C)N5CCN(C(=O)CCNC(=O)CCCCCNC(=O)[C@H](CCCNC(=N)N)NC(=O)CCCCCNC(=O)[C@H](CCCNC(=N)N)NC(=O)CCCCCNC(=O)[C@H](CCCNC(=N)N)NC(=O)CCCCCNC(=O)[C@H](CCCNC(=N)N)NC(=O)CCCCCNC(=O)[C@H](CCCNC(=N)N)NC(=O)CCCCCNC(=O)[C@@H](N)CCCNC(=N)N)CC5)O[C@@H](n5ccc(N)nc5=O)C4)O[C@@H](n4cc(C)c(=O)[nH]c4=O)C3)O2)c(=O)[nH]c1=O` (some centres not stated), the outcome in the assay on Escherichia coli [1], with Escherichia coli [7] (K-12 substr. W3110) and in the assay with Escherichia coli [12] was inactive. Besides, the outcome in the assay on Escherichia coli [9] and in the assay on Escherichia coli [10] was Active. The molecule also returned an MIC with Escherichia coli [4] of 1.25 µM (≈ 6.84 µg/mL). The Activity in the assay on Escherichia coli [3] is on record as 88%. Moreover, in the assay on Escherichia coli [11], the log10cfu is listed as 3.

The record behind these values is ChEMBL document CHEMBL1629608, “Variations in amino acid composition of antisense peptide-phosphorodiamidate morpholino oligomer affect potency against Escherichia coli in vitro and in vivo” (Antimicrob Agents Chemother, 2009).
